Experimental data from ChEMBL document CHEMBL2384997, “2-(1H-Pyrazol-4-yl)acetic acids as CRTh2 antagonists” (Bioorg Med Chem Lett, 2013).
≈ marks a conversion by molar mass, not a printed value. Each block holds one compound with its values, some of them ahead of it.

How the values were obtained:
[1] = target: T1, Prostaglandin D2 receptor 2 (Homo sapiens, UniProt Q9Y5Y4); experiment: Antagonist activity at CRTh2 receptor (unknown origin) overexpressed in CHOK1 cell membranes assessed as inhibition of [35S]-GTPgammaS binding preincubated for 1 hr followed by 50 nM PGD2 and 0.1 nM [35S]-GTPgammaS addition measured after 2 hrs by liquid scintillation counting analysis; type: functional, CHO-K1
T1 sequence (Q9Y5Y4 whole entry): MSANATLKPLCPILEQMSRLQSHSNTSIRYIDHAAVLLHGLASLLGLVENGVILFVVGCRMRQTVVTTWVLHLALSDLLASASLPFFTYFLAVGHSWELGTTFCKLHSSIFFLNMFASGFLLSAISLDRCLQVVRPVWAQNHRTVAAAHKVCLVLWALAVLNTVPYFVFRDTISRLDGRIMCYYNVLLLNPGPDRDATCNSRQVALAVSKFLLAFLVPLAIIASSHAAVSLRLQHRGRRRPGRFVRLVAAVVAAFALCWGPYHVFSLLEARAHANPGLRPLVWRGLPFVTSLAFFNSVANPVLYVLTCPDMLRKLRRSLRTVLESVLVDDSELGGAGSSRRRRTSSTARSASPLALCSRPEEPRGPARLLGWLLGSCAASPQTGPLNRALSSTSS

[2] = target: T2, Prostaglandin D2 receptor (Homo sapiens) (UniProt Q13258); experiment: Inhibition of DP1 receptor (unknown origin) at 10 uM relative to control
T2 sequence (whole entry): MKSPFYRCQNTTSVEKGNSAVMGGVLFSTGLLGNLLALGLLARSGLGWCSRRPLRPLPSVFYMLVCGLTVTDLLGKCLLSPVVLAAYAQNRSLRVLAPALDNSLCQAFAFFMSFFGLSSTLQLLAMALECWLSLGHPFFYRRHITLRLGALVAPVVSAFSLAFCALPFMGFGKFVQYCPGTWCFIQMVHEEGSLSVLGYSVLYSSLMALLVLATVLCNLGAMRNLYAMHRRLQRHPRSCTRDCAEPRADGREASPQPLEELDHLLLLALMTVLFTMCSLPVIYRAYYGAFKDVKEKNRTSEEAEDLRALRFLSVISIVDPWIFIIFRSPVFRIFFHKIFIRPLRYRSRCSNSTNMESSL

[3] = target: T3, Thromboxane A2 receptor (Homo sapiens) (UniProt P21731); experiment: Inhibition of thromboxane A2 receptor (unknown origin) at 10 uM relative to control
T3 sequence (whole entry): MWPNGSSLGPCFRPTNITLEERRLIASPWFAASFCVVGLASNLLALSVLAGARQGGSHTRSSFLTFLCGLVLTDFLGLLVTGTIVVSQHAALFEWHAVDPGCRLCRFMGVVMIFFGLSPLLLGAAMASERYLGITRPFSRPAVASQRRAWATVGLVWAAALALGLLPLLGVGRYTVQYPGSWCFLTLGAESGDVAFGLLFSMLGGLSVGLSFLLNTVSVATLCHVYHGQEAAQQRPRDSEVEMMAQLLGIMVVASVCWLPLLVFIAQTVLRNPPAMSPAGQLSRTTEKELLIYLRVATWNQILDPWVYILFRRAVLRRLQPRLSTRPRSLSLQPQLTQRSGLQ

[4] = target: T1, Prostaglandin D2 receptor 2; experiment: Antagonist activity at CRTh2 receptor overexpressed in CHOK1 cell membranes assessed as inhibition of [35S]-GTPgammaS binding in presence of 1% human serum albumin
[5] = Clearance in rat at 0.5 mg/kg, iv; type: ADME, organism-based; parameters: dose 0.5 mg/kg, route intravenous; conditions: in vivo
[6] = Apparent permeability from apical to basolateral side in human Caco2 cells; type: ADME, cell-based; conditions: Caco-2
[7] = Solubility of the compound at pH 1; type: physicochemical; conditions: buffer
[8] = AUC ( 0 to 24 hrs) in rat at 0.5 mg/kg, iv; type: ADME, organism-based; parameters: time < 24 hr, dose 0.5 mg/kg, route intravenous; conditions: plasma
[9] = Solubility of the compound at pH 7.4; type: physicochemical; conditions: buffer
[10] = Oral bioavailability in rat at 1 mg/kg; type: ADME, organism-based; conditions: in vivo
[11] = Half life in rat at 0.5 mg/kg, iv; type: ADME, organism-based; parameters: dose 0.5 mg/kg, route intravenous; conditions: in vivo
[12] = Apparent permeability from basolateral to apical side in human Caco2 cells; type: ADME, cell-based; conditions: Caco-2
[13] = Dissociation constant, pKa of the compound by potentiometric method; type: physicochemical
Summary of the method: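 pKa determined potentiometrically.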

[14] = Volume of distribution at steady state in rat at 0.5 mg/kg, iv; type: ADME, organism-based; parameters: dose 0.5 mg/kg, route intravenous; conditions: in vivo, read-out: Vdss
[15] = Lipophilicity , log D of the compound at pH 7.4 by shake-flask method; type: physicochemical; conditions: buffer
Summary of the method: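 logD at pH 7.4 by shake-flask.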

[16] = target: T4, Prostaglandin D2 receptor 2 (Homo sapiens) (UniProt Q9Y5Y4); experiment: Ratio of IC50 for CRTh2 receptor in human whole blood assessed as inhibition of PGD2-induced eosinophil shape change to IC50 for CRTh2 receptor (unknown origin) overexpressed in CHOK1 cells assessed as inhibition of [35S]-GTPgammaS binding; type: functional, cell-based; conditions: CHO-K1
T4 sequence (whole entry): T1 sequence (Q9Y5Y4 whole entry)

[17] = target: T4, Prostaglandin D2 receptor 2 (Homo sapiens); conditions: CHO-K1
[18] = Plasma protein binding in human by rapid equilibrium dialysis method; type: ADME, cell-free; conditions: read-out: PPB
Summary of the method: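 Protein binding by equilibrium dialysis; human plasma diluted to 10%.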

[19] = Oral bioavailability in rat at 10 mg/kg; type: ADME, organism-based; conditions: in vivo
[20] = Volume of distribution at steady state in rat at 1 mg/kg, iv; type: ADME, organism-based; parameters: dose 1 mg/kg, route intravenous; conditions: in vivo, read-out: Vdss
[21] = AUC ( 0 to 24 hrs) in rat at 1 mg/kg, iv; type: ADME, organism-based; parameters: time < 24 hr, dose 1 mg/kg, route intravenous; conditions: plasma
[22] = Terminal half life in rat at 1 mg/kg, iv; type: ADME, organism-based; parameters: dose 1 mg/kg, route intravenous; conditions: in vivo, read-out: beta t1/2 (converted)
[23] = Plasma protein binding in rat by rapid equilibrium dialysis method; type: ADME, cell-free; conditions: read-out: PPB (converted)
[24] = Clearance in rat at 1 mg/kg, iv; type: ADME, organism-based; parameters: dose 1 mg/kg, route intravenous; conditions: in vivo

IC50 ([1]; read-out: IC50): 1100 nM
Compound: Cc1c(CC(=O)O)c(-c2ccccc2)nn1C(c1ccc(F)cc1)c1ccc(F)cc1

inhibition [2]: < 40%
inhibition [3]: < 40%
IC50 ([1]; read-out: IC50): 2000 nM
Compound: Cc1c(CC(=O)O)c(-c2ccccc2)nn1Cc1ccccc1Oc1ccccc1

IC50 ([1]; cho-k1): Not Active
Compound: Cc1c(CC(=O)O)c(-c2ccccc2)nn1Cc1ccc(S(C)(=O)=O)cc1

inhibition [2]: < 40%
inhibition [3]: < 40%
Compound: Cc1c(CC(=O)O)c(=O)[nH]n1Cc1ccccc1S(=O)(=O)c1ccccc1

IC50 [4]: 66 nM
IC50 ([1]; read-out: IC50): 4 nM
Compound: Cc1c(CC(=O)O)c(-c2ccncc2)nn1Cc1ccccc1S(=O)(=O)c1ccccc1

IC50 ([1]; read-out: IC50): > 5000 nM
Compound: Cc1nn(Cc2ccc3ccccc3n2)c(C)c1CC(=O)O

IC50 ([1]; read-out: IC50): 2900 nM
Compound: Cc1c(CC(=O)O)c(-c2ccccc2)nn1C(C)c1ccccc1S(=O)(=O)c1ccccc1 (stereo not drawn)

IC50 ([1]; read-out: IC50): 5000 nM
Compound: Cc1nn(Cc2ccc(S(C)(=O)=O)cc2)c(C)c1CC(=O)O

clearance [5]: 2.5 mL/min/kg
Papp A→B [6]: 3 ×10⁻⁶ cm/s
solubility [7]: 500 µg/mL (≈ 1280 µM)
AUC(0-t) at 24 h [8]: 3360 ng·h/mL
solubility [9]: 800 µg/mL (≈ 2050 µM)
bioavailability [10]: 12%
IC50 ([1]; read-out: IC50): 230 nM
half-life [11]: 78 min
Papp B→A [12]: 6 ×10⁻⁶ cm/s
pKa [13]: 4.2
Vd [14]: 0.14 L/kg
logD [15]: 0.9
Ratio IC50 [16]: 10
Compound: Cc1nn(-c2cccc(NC(=O)[C@H]3C[C@@H]3c3ccccc3)c2)c(C)c1CC(=O)O

inhibition [2]: < 40%
inhibition [3]: < 40%
IC50 ([1]; read-out: IC50): 100 nM
Compound: Cc1c(CC(=O)O)c(-c2ccccc2)nn1Cc1ccccc1Cc1ccccc1

IC50 ([1]; read-out: IC50): 5000 nM
Compound: Cc1c(CC(=O)O)c(-c2ccccc2)nn1Cc1ccccc1-c1ccccc1

IC50 ([1]; read-out: IC50): 16 nM
Compound: Cc1c(Cc2ccccc2S(=O)(=O)c2ccccc2)c2cc(F)ccc2n1CC(=O)O

IC50 ([1]; read-out: IC50): 1400 nM
Compound: Cc1c(CC(=O)O)c(-c2ccccc2)nn1Cc1ccccc1C(=O)c1ccccc1

IC50 ([1]; read-out: IC50): 290 nM
Compound: O=C(O)Cc1cn(C(c2ccc(F)cc2)c2ccc(F)cc2)nc1-c1ccncc1

IC50 ([1]; read-out: IC50): 1600 nM
Compound: Cc1c(CC(=O)O)c(-c2ccccc2)nn1S(=O)(=O)c1ccc(Cl)c(Cl)c1

IC50 ([1]; read-out: IC50): 36 nM
Compound: COc1ccc(S(=O)(=O)c2ccc(F)cc2)c(Cn2nc(-c3ccccc3)c(CC(=O)O)c2C)c1

inhibition [2]: < 40%
inhibition [3]: < 40%
IC50 ([1]; read-out: IC50): 89 nM
Compound: Cc1c(CC(=O)O)c(-c2ccccc2)nn1Cc1ccccc1S(=O)(=O)N1CCOCC1

IC50 ([1]; read-out: IC50): 490 nM
Compound: Cc1c(CC(=O)O)c(-c2ccccc2)nn1Cc1ccccc1CS(=O)(=O)c1ccccc1

IC50 ([1]; read-out: IC50): 850 nM
Compound: Cc1c(CC(=O)O)c(-c2ccccc2)nn1Cc1ccccc1S(=O)(=O)N(C)C

IC50 ([1]; cho-k1): Not Active
Compound: Cc1c(CC(=O)O)c(-c2ccc(O)nc2)nn1C(c1ccc(F)cc1)c1ccc(F)cc1

IC50 ([1]; read-out: IC50): 310 nM
Compound: Cc1c(CC(=O)O)c(-c2ccnc(F)c2)nn1C(c1ccc(F)cc1)c1ccc(F)cc1

IC50 ([1]; read-out: IC50): 5000 nM
Compound: Cc1c(CC(=O)O)c(-c2ccccc2)nn1Cc1ccc(F)cc1S(=O)(=O)N1CCNCC1

IC50 ([1]; read-out: IC50): 870 nM
Compound: Cc1c(CC(=O)O)c(-c2ccccc2)nn1Cc1ccc2ccccc2n1

IC50 ([1]; read-out: IC50): 5000 nM
Compound: Cc1c(CC(=O)O)c(-c2ccccc2)nn1C(c1ccc(F)cc1)c1ccc(S(C)(=O)=O)cc1 (stereo not drawn)

IC50 ([1]; read-out: IC50): 5000 nM
Compound: Cc1c(CC(=O)O)c(-c2ccccc2)nn1-c1ccnc2ccccc12

inhibition [2]: < 40%
inhibition [3]: < 40%
IC50 ([1]; read-out: IC50): 46 nM
T1/2 [17]: 30 min
Compound: Cc1c(CC(=O)O)c(-c2ccncc2)nn1C(c1ccc(F)cc1)c1ccc(F)cc1

IC50 ([1]; read-out: IC50): 1900 nM
Compound: Cc1c(CC(=O)O)c(-c2ccncc2)nn1Cc1ccc(F)cc1

inhibition [2]: < 40%
Papp A→B [6]: 13 ×10⁻⁶ cm/s
fraction unbound [18]: < 0.001
solubility [7]: 3 µg/mL (≈ 6.72 µM)
bioavailability [19]: 73%
solubility [9]: 950 µg/mL (≈ 2130 µM)
Vd [20]: 1.6 L/kg
inhibition [3]: < 40%
AUC(0-t) at 24 h [21]: 1960 ng·h/mL
IC50 ([1]; read-out: IC50): 7 nM
half-life [22]: 288 min
T1/2 [17]: 12 min
Papp B→A [12]: 17 ×10⁻⁶ cm/s
pKa [13]: 4.2
fraction unbound [23]: 0.012
logD [15]: 0.7
clearance [24]: 8.5 mL/min/kg
Compound: Cc1c(CC(=O)O)c(-c2ccccc2)nn1Cc1ccccc1S(=O)(=O)c1ccccc1

IC50 ([1]; read-out: IC50): 1600 nM
Compound: COc1c(CC(=O)O)c(C)nn1-c1cccc(NC(=O)[C@H]2C[C@@H]2c2ccccc2)c1

inhibition [2]: < 40%
inhibition [3]: < 40%
IC50 ([1]; read-out: IC50): 81 nM
T1/2 [17]: 2 min
Compound: Cc1nn(Cc2ccccc2S(=O)(=O)c2ccccc2)c(C)c1CC(=O)O

IC50 ([1]; cho-k1): Not Active
Compound: Cc1c(CC(=O)O)c(-c2ccccc2)nn1CC1CCCN1S(=O)(=O)c1ccccc1 (stereo not drawn)
